# Calls of active or inactive are those of the source. The calls are words filed in the database; no cut-off is given here.
# Assays:
# Rattus norvegicus [1] = assay: In vivo area under curve in rat plasma exposure after oral administration 50 mg/kg; type: ADME, organism-based; design: dose 50 mg/kg, route oral
# Procedure, shortened: (§1)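 Male Sprague–Dawley rats given a single oral dose of 50 mg/kg as a suspension in a wet granulation vehicle (povidone/lactose/polysorbate). Blood was collected by orbital sinus and terminal cardiac puncture at selected times up to 8 h. Livers were perfused intracardially with saline before sampling. Plasma and liver drug concentrations were measured by LC/MS/MS.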
# [2] = molecular target: Serine protease 1 (Homo sapiens) (UniProt P07477); assay: Inhibitory activity against trypsin at 100 uM concentration; Not significant
# Serine protease 1 (Homo sapiens), sequence (P07477 whole entry): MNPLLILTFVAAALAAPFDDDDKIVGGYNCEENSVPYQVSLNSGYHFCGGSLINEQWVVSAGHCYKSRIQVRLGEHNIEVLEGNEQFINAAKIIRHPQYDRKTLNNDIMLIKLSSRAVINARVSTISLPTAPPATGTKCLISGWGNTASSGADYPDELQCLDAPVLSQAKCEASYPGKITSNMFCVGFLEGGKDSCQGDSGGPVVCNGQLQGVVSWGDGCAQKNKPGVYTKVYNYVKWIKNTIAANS
# [3] = molecular target: Prothrombin (Homo sapiens) (UniProt P00734); assay: Inhibitory activity against thrombin at 100 uM concentration; Not significant
# [4] = In vivo concentration in rat liver exposure 8 hour after oral administration 50 mg/kg; type: ADME, organism-based; design: dose 50 mg/kg, route oral; settings: read-out: C; procedure, shortened: as §1
# Rattus norvegicus [5] = assay: In vivo concentration in rat liver exposure 0-8 hour after oral administration 50 mg/kg; type: ADME, organism-based; design: dose 50 mg/kg, route oral; procedure, shortened: as §1
# [6] = In vivo concentration in rat plasma exposure at 8 hour after oral administration 50 mg/kg; type: ADME, organism-based; design: dose 50 mg/kg, route oral; settings: read-out: C; procedure, shortened: as §1
# [7] = molecular target: Kallikrein-1 (Homo sapiens) (UniProt P06870); assay: Inhibitory activity against kallikrein at 100 uM concentration; Not significant
# Kallikrein-1 (Homo sapiens), sequence (P06870 25-262 limits assumed): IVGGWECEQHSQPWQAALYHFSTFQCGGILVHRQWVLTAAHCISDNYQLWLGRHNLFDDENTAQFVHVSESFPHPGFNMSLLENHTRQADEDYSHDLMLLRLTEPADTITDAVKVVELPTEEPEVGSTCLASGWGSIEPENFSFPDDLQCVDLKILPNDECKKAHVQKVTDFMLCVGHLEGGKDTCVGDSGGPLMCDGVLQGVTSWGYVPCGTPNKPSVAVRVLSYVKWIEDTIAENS
# Huh-7 (Homo sapiens) = assay: Cytotoxic activity in liver Huh-7 cells
# [8] = Ratio of cytotoxicity (CC50) to that of replicon (IC50) was determined
# Procedure, shortened: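 Selectivity index: the IC50 from the XTT cytotoxicity assay in Huh-7 cells divided by the IC50 from a modified HCV subgenomic replicon assay.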
# [9] = Ratio of the concentration of liver to that of IC50 replication was determined; type: ADME
# [10] = Inhibitory activity against plasmin at 100 uM concentration; Not significant
# Chymotrypsinogen A = Chymotrypsinogen A (Bos taurus, UniProt P00766); assay: Inhibitory activity against Chymotrypsin
# Procedure, shortened: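 One of a panel of 10 human serine and cysteine proteases (elastase, chymotrypsin, trypsin, kallikrein, plasmin, thrombin, Factor Xa, cathepsins B, G and L).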
# Rattus norvegicus [11] = assay: In vivo concentration in rat liver exposure 8 hour after oral administration 50 mg/kg; Below detection limit; type: ADME, organism-based; design: dose 50 mg/kg, route oral; procedure, shortened: as §1
Compound,AUC (Rattus norvegicus [1]),inhibition [2],inhibition [3],concentration at 8 h [4],Caverage (Rattus norvegicus [5]),concentration at 8 h [6],inhibition [7],CC50 (Huh-7 (Homo sapiens)),Ratio [8],Ratio [9],inhibition [10],IC50 (Chymotrypsinogen A),C (Rattus norvegicus [11])
CC(C)[C@H](NC(=O)c1cnccn1)C(=O)N[C@H](C(=O)N1C[C@@H]2CCC[C@@H]2[C@H]1C(=O)N[C@@H](CC(F)F)C(=O)C(=O)NC1CC1)C(C)(C)C,1880 ng·h/mL,inactive,inactive,0.67 µM,3.64 µM,40 ng/mL,inactive,,,,,,
CC(C)[C@H](NC(=O)c1cnccn1)C(=O)N[C@H](C(=O)N1C[C@@H]2CCC[C@@H]2[C@H]1C(=O)N[C@@H](CC(F)F)C(=O)C(=O)N[C@@H](C)c1ccccc1)C(C)C,,,,,,,,> 100 µM,> 110,,,,
CCC[C@H](NC(=O)[C@@H]1[C@H]2CCC[C@H]2CN1C(=O)[C@@H](NC(=O)[C@@H](NC(=O)c1cnccn1)C(C)C)C(C)(C)C)C(=O)C(=O)NC(C)CC (stereo partly drawn),22300 ng·h/mL,inactive,inactive,8.68 µM,14 µM,920 ng/mL,inactive,> 100 µM,> 29,4,inactive,> 100 µM,
CCC[C@H](NC(=O)[C@@H]1[C@H]2CCC[C@H]2CN1C(=O)[C@@H](NC(=O)[C@@H](NC(=O)c1cnccn1)C(C)C)C(C)(C)C)C(=O)C(=O)NC1CC1,25800 ng·h/mL,inactive,inactive,3.67 µM,16 µM,520 ng/mL,inactive,,,,,> 100 µM,
CCC(C)NC(=O)C(=O)[C@H](CC(F)F)NC(=O)[C@@H]1[C@H]2CCC[C@H]2CN1C(=O)[C@@H](NC(=O)[C@@H](NC(=O)c1cnccn1)C(C)C)C(C)(C)C (stereo partly drawn),,,,,,,,> 100 µM,> 38,,,,
CCC[C@H](NC(=O)[C@@H]1[C@H]2CCC[C@H]2CN1C(=O)[C@@H](NC(=O)[C@@H](NC(=O)c1cnccn1)C(C)C)C(C)(C)C)C(=O)C(=O)N[C@@H](C)c1ccccc1,,inactive,inactive,,,,inactive,,,,,,
CCCC(NC(=O)[C@@H]1[C@H]2CCC[C@H]2CN1C(=O)[C@@H](NC(=O)[C@@H](NC(=O)c1cnccn1)C(C)C)C(C)C)C(=O)C(=O)NC1CC1 (stereo partly drawn),2860 ng·h/mL,inactive,inactive,,6.29 µM,,inactive,,,,,,
CC(C)[C@H](NC(=O)c1cnccn1)C(=O)N[C@H](C(=O)N1C[C@@H]2CCC[C@@H]2[C@H]1C(=O)N[C@@H](CC(F)F)C(=O)C(=O)N[C@@H](C)c1ccccc1)C(C)(C)C,,,,,,,,> 100 µM,> 159,,,,
CC(C)[C@H](NC(=O)c1cnccn1)C(=O)N[C@H](C(=O)N1C[C@@H]2CCC[C@@H]2[C@H]1C(=O)NC(CC(F)F)C(=O)C(=O)NC1CC1)C(C)C (stereo partly drawn),145 ng·h/mL,,,,</- 0.88 uM,20 ng/mL,,> 100 µM,> 26,<= 0.23,,,Below detection limit

# Source: ChEMBL document CHEMBL1149206, “P1 and P3 optimization of novel bicycloproline P2 bearing tetrapeptidyl alpha-ketoamide based HCV protease inhibitors” (Bioorg Med Chem Lett, 2004)
